Activity calls are given as the source filed them. No cut-off for these calls is given here.
What was measured:
Mus musculus [1] = species: Mus musculus; test: Induction of apoptosis in anti-CD-3/[…] co-stimulated Balb/c mouse lymph node cells assessed as apoptotic cells after 24 hrs by annexin V/PI staining-based flow cytometric analysis; assay type: functional
Outline: (§1)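 Lymph node cells isolated from naïve mice were cultured with anti-CD3/anti-CD28 plus compound at 10, 20 or 40 µg/mL for 24 h. Cells were stained with Annexin V-FITC/PI and apoptotic cells were counted by flow cytometry.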

[2] = Induction of apoptosis in anti-CD-3/[…] co-stimulated Balb/c mouse lymph node cells assessed as apoptotic cells at 10 ug/ml after 24 hrs by annexin V/PI staining-based flow cytometric analysis; assay type: functional; outline: as §1
Mus musculus [3] = species: Mus musculus; test: Induction of apoptosis in anti-CD-3/[…] co-stimulated Balb/c mouse lymph node cells assessed as caspase 3 cleavage product p17 formation after 24 hrs by Western blot analysis; assay type: functional
Outline: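 Anti-CD3/anti-CD28 co-stimulated lymph node cells were treated with compound across a dose series. Lysates were probed by Western blot with an anti-cleaved caspase-3 antibody that recognises the p17 cleavage fragment.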

[4] = Immunosuppressive activity in anti-CD3/[…] co-stimulated Balb/c mouse lymph node cells assessed as inhibition of cell proliferation after 72 hrs by ELISA; assay type: functional
Outline: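 Lymph node cells co-stimulated with anti-CD3/anti-CD28. The IC50 is the concentration inhibiting proliferation by 50% relative to control values. Cyclosporin A served as the reference control.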

[5] = Cytotoxicity against Balb/c mouse lymph node cells after 48 hrs by MTT assay; assay type: cell-based
Outline: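 Naïve lymph node cells; the CC50 is the concentration giving 50% cell survival. Cyclosporin A served as the reference control.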

[6] = Induction of apoptosis in anti-CD-3/[…] co-stimulated Balb/c mouse lymph node cells assessed as apoptotic cells at 40 ug/ml after 24 hrs by annexin V/PI staining-based flow cytometric analysis; assay type: functional; outline: as §1
[7] = Selectivity index, ratio of CC50 for Balb/c mouse lymph node cells to IC50 for anti-CD3/[…] co-stimulated mouse Balb/c mouse lymph node cells; assay type: functional
Outline: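 The selectivity index is CC50 on unstimulated lymph node cells divided by IC50 for proliferation of anti-CD3/anti-CD28 co-stimulated lymph node cells, both relative to control values.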

[8] = Induction of apoptosis in anti-CD-3/[…] co-stimulated Balb/c mouse lymph node cells assessed as apoptotic cells at 20 ug/ml after 24 hrs by annexin V/PI staining-based flow cytometric analysis; assay type: functional; outline: as §1
Mus musculus [9] = species: Mus musculus; test: Induction of apoptosis in anti-CD-3/[…] co-stimulated Balb/c mouse lymph node cells assessed as PARP cleavage at 10 to 40 ug/ml after 24 hrs by Western blot analysis; assay type: functional

Row | Structure (SMILES) | Activity (Mus musculus [1]) | Activity [2] | Activity (Mus musculus [3]) | IC50 [4] | CC50 at 48 h [5] | Activity [6] | Ratio CC50/IC50 [7] | Activity [8] | Activity (Mus musculus [9])
1 | COc1ccc(C(/C=C/c2ccc(Br)cc2)=N/O)cc1 | Dose-dependent effect | 22.71% | Dose-dependent effect | 13.9 µM | 737 µM | 40.63% | 52.93 | 32.25% | 
2 | O/N=C(\C=C\c1cccs1)c1ccc(Br)cc1 |  |  |  | 11.2 µM | 15.3 µM |  | 1.38 |  | 
3 | COc1ccc(C(=O)/C=C/c2ccc(Br)cc2)cc1 |  |  |  | 25.1 µM | 93.7 µM |  | 3.73 |  | 
4 | COc1ccc(/C=C/C(=N\O)c2ccc(OC)cc2)cc1 | Dose-dependent effect | 25.83% | Dose-dependent effect | 12.3 µM | 2170 µM | 96.46% | 176.69 | 34.05% | Active
5 | Cc1ccc(C(/C=C/c2ccc(F)cc2)=N/O)cc1 |  |  |  | 11.2 µM | 13.2 µM |  | 1.17 |  | 
6 | O/N=C(\C=C\c1ccc(Cl)c(Cl)c1)c1ccc(Br)cc1 |  |  |  | < 5 µM | < 5 µM |  |  |  | 
7 | COc1ccc(/C=C/C(=N\O)c2ccc(Br)cc2)cc1 |  |  |  | < 5 µM | 23.7 µM |  | >4.75 |  | 
8 | O/N=C(\C=C\c1ccc(Cl)cc1)c1ccc(Br)cc1 |  |  |  | 14.7 µM | 24.7 µM |  | 1.68 |  | 
9 | O/N=C(\C=C\c1ccc(F)cc1)c1ccc(Cl)cc1 |  |  |  | 10.6 µM | 11.5 µM |  | 1.08 |  | 
10 | O/N=C(\C=C\c1cccs1)c1ccc(Cl)cc1 |  |  |  | 9.59 µM | 11.8 µM |  | 1.23 |  | 
11 | COc1ccc(C(/C=C/c2cccs2)=N/O)cc1 |  |  |  | 8.49 µM | 10.6 µM |  | 1.25 |  | 
12 | Cc1ccc(C(/C=C/c2ccc(Cl)c(Cl)c2)=N/O)cc1 |  |  |  | 6.34 µM | 14.7 µM |  | 2.32 |  | 
13 | COc1ccc(C(/C=C/c2ccc(Cl)cc2)=N/O)cc1 |  |  |  | 11.5 µM | 291 µM |  | 25.31 |  | 
14 | COc1ccc(/C=C/C(=N\O)c2ccc(Cl)cc2)cc1 |  |  |  | 5.85 µM | 24.3 µM |  | 4.16 |  | 
15 | O/N=C(\C=C\c1ccc(F)cc1)c1ccc(Br)cc1 |  |  |  | 13.3 µM | 20.3 µM |  | 1.53 |  | 
16 | COc1ccc(C(/C=C/c2ccccc2)=N/O)cc1 |  |  |  | 11.8 µM | 28.6 µM |  | 2.42 |  | 
17 | O/N=C(\C=C\c1ccc(Cl)cc1)c1ccc(F)cc1 |  |  |  | 10.9 µM | 14.8 µM |  | 1.36 |  | 
18 | COc1ccc(C(/C=C/c2ccc(F)cc2)=N/O)cc1 |  |  |  | 11 µM | 13.5 µM |  | 1.23 |  | 
19 | Cc1ccc(C(/C=C/c2ccc(Br)cc2)=N/O)cc1 |  |  |  | 11.6 µM | 34.2 µM |  | 2.94 |  | 
20 | COc1ccc(/C=C/C(=N\O)c2ccc(C)cc2)cc1 |  |  |  | 6.24 µM | 117 µM |  | 18.82 |  | 
21 | O/N=C(\C=C\c1ccc(Cl)cc1)c1ccc(Cl)cc1 |  |  |  | 9.15 µM | 14.1 µM |  | 1.54 |  | 
22 | COc1ccc(C(/C=C/c2ccc(Cl)cc2Cl)=N/O)cc1 |  |  |  | 11.2 µM | 25 µM |  | 2.24 |  | 
23 | Cc1ccc(C(/C=C/c2ccc(Cl)cc2)=N/O)cc1 |  |  |  | 11.6 µM | 21.3 µM |  | 1.84 |  | 
24 | COc1ccc(/C=C/C(=O)c2ccc(OC)cc2)cc1 [4,4'-DIMETHOXYCHALCONE] |  |  |  | 23.6 µM | 1790 µM |  | 75.98 |  | 
